This is a sample that favours compounds with a hit; in the whole collection about 1.4% have one here.
NR2E3 ag-1: agonists of human nuclear receptor NR2E3. actives 0.12% (n = 320,000). AID 2300. inhibition of corepressor binding, % at 4.78 µM. GST-NR2E3/biotin-RetCOR TR-FRET, 1536-well;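 active means percent inhibition above the cutoff of mean plus 3 SD of all tested compounds, set per screening campaign, cut at about 20% in these data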
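Assay system: NR2E3–RetCOR corepressor complex. Quantity: 1.35 nM GST-NR2E3. Buffer or medium: pH 7.5 Tris-based buffer. Reagent: biotinylated RetCOR corepressor at 7 nM final. Schedule: 5 h at 4 °C. Detection: TR-FRET, emission read at 617 and 671 nm. Replicates: one well per compound, singlicate testing.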
PG9 binder: binds the HIV-1 gp120 antibody PG9 | TR-FRET gp120-PG9 antibody binding | inhibition, % at 6.7 µM | actives 0.43% (n = 360,000) | AID 624416; in the data active means inhibition above about 8.5%
NR2E3 ag-2: activates human NR2E3 receptor. Q9Y5X4. CHO-S Gal4-NCOR/VP16-NR2E3 two-hybrid, luciferase. inhibition of corepressor binding, % at 3.98 µM. actives 0.35% (n = 360,000). AID 602229;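 active means inhibition above the mean of all tested compounds plus 3 SD, cut at about 70% in these data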;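 further: higher means lower luciferase signal from less NR2E3 corepressor binding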
Rev-erbA mod: Rev-erb alpha (human) modulation; P20393; Rev-erbα–FITC-DNA binding, fluorescence polarization, 90 min; activity, % at 10 µM; actives 0.79% (n = 370,000); AID 1259318;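 active means activity above about 14%, limit read from the data; passing the limit was not always enough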
Target sequence (P20393 whole entry, looked up): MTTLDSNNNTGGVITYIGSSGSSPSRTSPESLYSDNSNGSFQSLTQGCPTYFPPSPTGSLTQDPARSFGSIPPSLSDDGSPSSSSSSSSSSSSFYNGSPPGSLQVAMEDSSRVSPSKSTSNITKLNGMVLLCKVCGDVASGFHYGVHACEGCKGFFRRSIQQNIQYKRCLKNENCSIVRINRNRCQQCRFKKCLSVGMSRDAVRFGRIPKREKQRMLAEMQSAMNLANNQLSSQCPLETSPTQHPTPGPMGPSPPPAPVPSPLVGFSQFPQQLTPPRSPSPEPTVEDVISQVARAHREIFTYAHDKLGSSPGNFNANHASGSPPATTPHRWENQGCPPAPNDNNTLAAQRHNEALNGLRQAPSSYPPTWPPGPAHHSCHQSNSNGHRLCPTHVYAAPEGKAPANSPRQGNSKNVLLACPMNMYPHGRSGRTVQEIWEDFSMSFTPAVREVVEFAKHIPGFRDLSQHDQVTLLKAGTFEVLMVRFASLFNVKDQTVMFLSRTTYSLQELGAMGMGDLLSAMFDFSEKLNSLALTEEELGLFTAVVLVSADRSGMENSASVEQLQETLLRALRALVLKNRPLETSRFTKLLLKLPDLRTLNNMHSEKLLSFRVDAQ
NR1D1 mod conf: Rev-erb alpha (human) modulation, hit confirmation | shares compounds with Rev-erbA mod | Rev-erb alpha FITC-DNA binding, fluorescence polarization, 90 min | activation, % at 25 µM | actives 61% (n = 3,000);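 active means activation at or above a set limit, or at least 3 SD above the negative control mean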
RORg counter: affects RORgamma DNA binding in a Rev-erb alpha counter-screen | actives 8% (n = 910) | IC50, µM | purified RORgamma protein-FITC-DNA binding, fluorescence polarization | shares compounds with Rev-erbA mod;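 active means Compounds whose fitted half-maximal concentration for disrupting protein-DNA binding is below 10 micromolar; the record names Rev-erb in its text, so the target is in doubt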
Hits are given with their value; - = inactive; . = no result shown.

SMILES	NR2E3 ag-1	PG9 binder	NR2E3 ag-2	Rev-erbA mod	NR1D1 mod conf	others
Clc1ccc(Oc2ncnc3oc(-c4ccccc4)cc23)cc1	-	-	-	37.4	18.3
Cc1cc(NC(=O)CSc2nc3c(cc2C#N)CCCC3)no1	-	-	-	35	26
C=CCCC(=O)N(Cc1ccccc1)c1ccccc1C(=O)Nc1cc(OC)ccc1OC	.	.	.	-	.
COc1ccc(S[C@]2(C(=O)N3CCN(C(C)=O)CC3)CC(=O)N(C(=O)/C=C/c3ccccc3)[C@@H]2c2ccc(OC)cc2)cc1	.	.	.	-	.
COc1ccc(Cc2nc3ccccc3n2CC(=O)N/N=C/c2ccc(C)cc2O)cc1OC	-	-	-	34.4	44.8	RORg counter=-
N[C@H](C(=O)N[C@@H](Cc1ccccc1)C(=O)N1CCC2CCN(S(=O)(=O)c3ccccc3)CC21)c1ccccc1 (stereo partly specified)	.	.	.	-	.
CCOC(=O)c1sc(NC(=O)CSc2nc3c(c(-c4ccc(OC)cc4)c2C#N)CCCC3)c(C#N)c1C	-	-	-	31.7	21.9
COc1ccc(/C=C2\SC(=S)N(CCCC(=O)Nc3cccc(C(=O)O)c3)C2=O)cc1OC	-	-	-	-	.
Cc1ccc(-c2nc(C3CCCN(S(=O)(=O)c4ccc(C)c(C)c4)C3)no2)cc1 (stereo unspecified)	.	.	.	-	.
O=c1c2c3nc4ccccc4nc3n(CC3CCCO3)c2ncn1CCc1ccccc1 (stereo unspecified)	-	-	-	-	.
CC(=O)c1cccc(S(=O)(=O)N2CCN(c3nc4cc(C)cc(C)c4cc3C#N)CC2)c1	-	-	-	174	137
Cc1cc(NS(=O)(=O)c2ccc(NC(=O)CSc3nnc(SCc4ccc(Cl)cc4)s3)cc2)nc(C)n1	.	.	.	-	.
CCC(=O)N1CCC1(C)C(=O)Nc1cnc2ccccc2c1 (stereo unspecified)	.	-	-	17	-
C[C@H]1[C@@H](c2ccccc2)OC(O)([C@H](Cc2ccccc2)NC(=O)OC(C)(C)C)CN1C (stereo partly specified)	.	.	.	-	.
CC1(C)C=C2C(N(CC3CC3)C(=N)N2C(=O)OCc2ccccc2)n2c(=O)n(-c3ccccc3)c(=O)n21 (stereo unspecified)	.	.	.	-	.
Cc1csc(NC(=O)C(Cc2ccccc2)n2cccc2)n1 (stereo unspecified)	-	-	-	-	.
CC(=O)O[C@@H]1CCC[C@@]2(C(=O)N(Cc3ccccc3)c3ccc(-c4c(C)noc4C)cc32)[C@H]1NC(=O)CCc1ccccc1	.	.	.	-	.
CCn1c(SCC(=O)N/N=C/c2cccc(Oc3ccccc3)c2)nnc1-c1ccccc1	.	.	.	-	.
Clc1ccc([C@H]2OC[C@@]3(CNCC4CC4)CS[C@H](c4ccc(Cl)cc4)N23)cc1	.	.	.	-	.
Cc1cccc(CCNC(=O)Cn2ncc3c2-c2cc(C)ccc2OC3)c1	.	.	.	-	.
Cc1cc(C(=O)CSc2nc(N)cc(=O)[nH]2)c(C)n1CC1CCCO1 (stereo unspecified)	.	-	-	-	.
Clc1ccc(OCc2nn3c(-c4ccccc4)nnc3s2)c(Cl)c1	-	-	-	26	35
COc1cccc(OC)c1C(=O)NC(=S)Nc1cc(-c2nc3ccccc3[nH]2)ccc1Cl	-	-	-	26	24
COc1ccc2cc(/C=N/NC(=O)c3c(Cl)cnn3C)c(Cl)nc2c1	-	-	-	24	-
CCC(=O)c1ccc(N2CCN(S(=O)(=O)c3ccccc3)CC2)c(F)c1	-	-	-	22.7	45.8	RORg counter=-
SMILES	NR2E3 ag-1	PG9 binder	NR2E3 ag-2	Rev-erbA mod	NR1D1 mod conf	others
CCNC(=O)N(C)[C@H]1C[C@H]2c3[nH]c4c(-c5cccc(C)c5)cccc4c3CCN2C(=O)[C@H]1[C@H](C)O	.	.	.	-	.
O=C1c2ccccc2NC(c2ccc(-c3ccccc3F)o2)N1O (stereo unspecified)	-	-	-	24	21
Cc1nc(NC(=O)c2cncc(Br)c2)ccc1Br	-	-	-	62	55	RORg counter=-
O=C(OC12CCCN(C1)/C(=C/c1ccc(Cl)cc1)C2)C1CCCCC1 (stereo unspecified)	.	.	.	-	.
Cn1c(=O)c(NCCc2ccccc2)c2c3c(cccc31)C(=O)c1ccccc1-2	-	-	-	97.0	68.9	RORg counter=-
O=S(=O)(NCc1cn(Cc2ccccc2)nn1)c1ccccc1Br	.	.	.	-	.
COc1ccc(NC(=O)c2sc3nc(N4CCCC4)c4c(c3c2N)CC(C)(C)OC4)cc1	-	-	-	126.9	80.4	RORg counter=-
Fc1ccc(-[n+]2nc(Nc3ccccc3)sc2-c2ccc(OCc3ccccc3)cc2)cc1	-	-	-	156	-
COc1ccc2[nH]cc(/C=C/c3cc[n+](C)cc3)c2c1	-	-	-	69	58	RORg counter=-
CCCc1nc2sc(C(=O)OCC)c(N)c2c2c1COC(C)(C)C2	-	-	-	47.8	25.4
O=C(OCC#CCSc1nnc(-c2cccs2)o1)c1ccc(F)cc1	.	.	.	-	.
O=C1C(=O)N(Cc2ccncc2)C(c2cccc(O)c2)/C1=C(\O)c1ccc2c(c1)OCCO2 (stereo unspecified)	-	-	-	-	.
COC(=O)c1ccc2nc(C3CCCCC3)c(Cc3ccccc3C(F)(F)F)n2c1	.	-	-	18	12
O=[N+]([O-])c1cc(F)c2cccnc2c1O	-	-	-	-	.
C=CCN=C1NC(c2cccc(F)c2)C(C(=O)OC)=C(C)N1Cc1cccc(C(F)(F)F)c1 (stereo unspecified)	.	-	.	-	.
COc1ccc(C(=O)NC(=S)Nc2ccc3c(c2)Cc2ccccc2-3)cc1	-	-	-	24	-
COc1ccc(S[C@]2(C(=O)N3CCN(c4ncccn4)CC3)CC(=O)N(c3ccc(OC)cc3)[C@@H]2c2ccc(OC)cc2)cc1	.	.	.	-	.
CCOC(=O)c1sc(NC(=O)c2ccccc2F)c(C(N)=O)c1C	-	-	-	20	-
CCC[C@H]1[C@@H](OC(=O)NCc2cccnc2)CC[C@@]23CCCN2C(=O)CCC[C@@H]13	.	.	.	-	.
COC(=O)c1ccccc1NC(=S)NC(=O)c1ccccc1	-	-	-	-	.
Clc1cccc(CON/C=N/c2ncnc3sccc23)c1	-	-	-	-	.
Cc1ccc(-c2nnc(SCC(=O)NNC(=S)Nc3ccccc3)n2C2CCCCC2)cc1	.	.	.	-	.
CC(C)NC(=O)CCn1nnc(-c2cccs2)n1	.	.	.	-	.
CC1=NCCN1S(=O)(=O)c1c(C(C)C)cc(C(C)C)cc1C(C)C	-	-	-	45	44	RORg counter=-
O=C(NCc1ccc(C(=O)N2CCOCC2)cc1)c1cccc(Br)c1	.	.	.	-	.
CCOC(=O)N1CCC(NC(=O)c2ccccc2C(=O)O)CC1	-	-	-	-	.
CNc1oc(-c2ccc(F)cc2)nc1S(=O)(=O)c1ccccc1	-	-	-	34	-
CCOc1ccc(NS(=O)(=O)c2ccc(C(=O)N3CCN(c4ncccn4)CC3)cc2)cc1	-	-	-	-	.
CCc1cc2c(=O)c(-c3cnn(-c4ccccc4)c3)c(C)oc2cc1OCC(=O)Nc1ccc(F)c(F)c1	-	-	-	30.9	-
COC(=O)[C@]12C[C@H](CC(=O)NCc3cccc(C(F)(F)F)c3)C(=O)N(Cc3ccc(Cl)cc3Cl)C1=C[C@H](C(C)(C)C)O[C@@H]2C	.	.	.	-	.

Source: PubChem BioAssay (several laboratories)
